Compound activity from PubChem BioAssay.
CCR6 antagonist: CCR6 receptor antagonists, primary screen, cell-based, CHO-K1, luminescence, beta-arrestin, uHTS; C-C chemokine receptor type 6 (Homo sapiens), P51684; CHO-K1 CCR6 PathHunter beta-arrestin, CCL20-stimulated; inhibition, % at 20 µM; hit rate 0.49% among 340,000;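 active means compounds whose inhibition of the agonist-driven luminescence signal at 20 µM reaches about 50%, limit read from the data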;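 further: cells stimulated with CCL20 at 14 nM final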
CXCR6 block: CXCR6 receptor inhibitors, primary screen, cell-based, beta-arrestin, luminescence, CHO-K1 PathHunter, 1536-well; hit rate 0.36% among 360,000; inhibition, % at 20 µM; AID 602244, 2012; in the data active means inhibition above about 34%, passing the limit was not always enough;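 further: antagonist mode with CXCL16 agonist at 10 nM final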
EBI2 block: EBI2 receptor antagonists, beta-arrestin recruitment, primary screen, cell-based, luminescence, 7a,25-OHC stimulation, uHTS. G-protein coupled receptor 183 (Homo sapiens), P32249. inhibition, % at 5 µM. hit rate 0.81% among 360,000. 7a,25-OHC stimulated; in the data active means inhibition above about 38%;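 further: enzyme fragment complementation signal reports receptor beta-arrestin coupling in cells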
APJ antag: antagonists of human apelin receptor APJ, primary screen, CHO-K1 cells, beta-arrestin complementation, luminescence; P35414; inhibition, % at 20 µM; hit rate 0.32% among 330,000;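 active means inhibition above about 40% at 20 µM, limit read from the data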;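 further: cells challenged with 10 nM apelin-13 agonist together with compound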
Target sequence (P35414 whole entry, looked up): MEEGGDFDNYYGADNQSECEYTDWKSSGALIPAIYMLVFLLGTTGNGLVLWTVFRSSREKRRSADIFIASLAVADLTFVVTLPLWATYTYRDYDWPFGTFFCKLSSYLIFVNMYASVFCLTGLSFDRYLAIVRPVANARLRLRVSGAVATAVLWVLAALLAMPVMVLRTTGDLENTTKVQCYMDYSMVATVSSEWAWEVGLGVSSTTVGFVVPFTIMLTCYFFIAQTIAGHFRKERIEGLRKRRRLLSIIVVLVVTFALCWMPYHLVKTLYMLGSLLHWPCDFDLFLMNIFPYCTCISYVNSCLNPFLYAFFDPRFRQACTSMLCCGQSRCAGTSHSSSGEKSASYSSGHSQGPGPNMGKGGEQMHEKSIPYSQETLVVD
APJ agonist: agonists of human apelin receptor APJ, primary screen, CHO-K1 cells, PathHunter beta-arrestin, luminescence; P35414; 0% DMSO wells, 100% apelin; activation, % at 20 µM; hit rate 0.11% among 330,000;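 active means activation more than six SD over the plate average, tested at 20 µM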
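system = engineered CHO-K1 APJ arrestin reporter cells | input = 1000 cells per well | timing = overnight seeding, 90 min compound at 25 °C, 1 h detection | measured by = enzyme-fragment complementation luminescence | read-out = beta-arrestin recruitment to APJ as agonist activity, luminescent signal | control set = negative DMSO alone, positive Apelin-13 at 10 nM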
APJ antag confirm: APJ antagonists blocking beta-arrestin recruitment, confirmation, cell-based, luminescence, single concentration, uHTS hits | hit rate 66% among 950 | inhibition, % at 20 µM | antagonist mode | shares compounds with APJ antag; in the data active means inhibition above about 50%
Of the large screens only hits and unclear results are named; the others gave an inactive call (follow-up assays come after a bar, where shown). Most compounds without a hit are left out; they make up all but 1.5% or so of the library.

O=C(COC(=O)c1ccccc1)c1ccc(S(=O)(=O)N2CCCCC2)cc1	none
O=C1CN(C(=O)c2ccc(Cl)c([N+](=O)[O-])c2)c2ccccc2N1	APJ antag 41.4 | APJ antag confirm inactive
N#C/C(=C(\O)Cc1ccccc1)c1nc2ccccc2[nH]1	none
Cc1nn(CCCC(=O)Nc2cc(Oc3ccccc3)cc([N+](=O)[O-])c2)c(C)c1[N+](=O)[O-]	none
COc1ccc(CN2C(=O)CN(S(C)(=O)=O)CC2(C)C(=O)NC(C)C)cc1 (configuration not stated)	none (no result: CCR6 antagonist, CXCR6 block, APJ antag, APJ agonist)
N=C1SC(c2ccccc2)C(=O)N1c1ncc(Cc2ccccc2)s1 (configuration not stated)	none
CC1(C)CC2(CC(c3ccccc3F)c3cc(Cl)c(O)cc3O2)NC(=S)N1 (configuration not stated)	APJ antag 48 | APJ antag confirm 112
O=C1C2C3CCCC3=C3CCCC3C2C(=O)N1c1cccc(Cl)c1 (configuration not stated)	APJ antag 44 | APJ antag confirm inactive
CN1CCN(c2ncnc3c2ncn3[C@H]2CN(Cc3ccc(Cl)cc3)C[C@@H](CO)O2)CC1	none (no result: CCR6 antagonist, APJ antag, APJ agonist)
CCC(=O)Nc1ccc(S(=O)(=O)NC[C@H]2O[C@@H](n3cnc4c(=O)[nH]c(N)nc43)[C@H](O)[C@@H]2O)cc1	none (no result: CCR6 antagonist, APJ antag, APJ agonist)
COc1cccc(NC(=O)CSc2nnc(-c3cc(C)[nH]n3)n2N)c1	APJ antag 42 | APJ antag confirm inactive
Cc1ccc(C(=O)NCc2ccco2)cc1S(=O)(=O)N1CCCCC1	none
Cc1ccc(C(=O)COC(=O)CCC(=O)NC2CCCCC2)cc1[N+](=O)[O-]	APJ antag 49.1 | APJ antag confirm inactive
CC1=NN(c2ccccc2)C(=O)/C1=C\C=C\c1ccccc1	none
CNS(=O)(=O)c1cccc(C(=O)OCC(=O)c2ccc(S(=O)(=O)N3CCCCC3)cc2)c1	CCR6 antagonist 53, APJ antag 62 | APJ antag confirm 60
N#CC(c1ccccc1O)N1N=C(c2ccccc2)CC1c1ccccc1 (configuration not stated)	CCR6 antagonist 54.5, APJ antag 66.7 | APJ antag confirm inactive
CCCCn1c(NC(=O)c2ccc(Br)o2)c(S(=O)(=O)c2ccccc2)c2nc3ccccc3nc21	APJ antag 54.6 | APJ antag confirm inactive
CCn1nc(NC(=O)C(C)C)c2cc3ccc(C)cc3nc21	none
COc1ccc(NC(=O)c2nc[nH]c2C(=O)N(C)CCO)cc1	none (no result: CCR6 antagonist, APJ antag, APJ agonist)
O=C(CCCC(=O)OCC(=O)c1ccc(Cl)cc1Cl)Nc1cc(C(F)(F)F)ccc1Cl	CCR6 antagonist 72, APJ antag 43 | APJ antag confirm 55
CC1(C(=O)Nc2ccc3ccccc3c2)CCC(=O)N1CCCn1ccnc1 (configuration not stated)	none (no result: CCR6 antagonist, APJ antag, APJ agonist)
CCN1CCN(c2cc(C)c3cc(NC(=O)Cc4ccccc4OC)ccc3n2)CC1	APJ antag 48 | APJ antag confirm inactive
O=C1C2C3C=CC(C3=C(c3ccccc3)c3ccccc3)C2C(=O)N1CCO (configuration not stated)	none
Cc1ccc(-c2nn(-c3ccccc3)cc2C=C2SC(=S)N(CCS(=O)(=O)O)C2=O)cc1	none (no result: CCR6 antagonist, APJ antag, APJ agonist)
CC(=O)N(c1ccccc1C)C1CCCC1	none
COC(=O)[C@]12CCCCC=C1N(Cc1ccc3c(c1)OCO3)C(=O)[C@H](CC(=O)NCCCN1CCCC1=O)C2	none (no result: CCR6 antagonist, CXCR6 block, APJ antag, APJ agonist)
CC(=O)c1ccc(N2CCN(C(=S)NCc3ccco3)CC2)cc1	APJ antag 45 | APJ antag confirm inactive
CNS(=O)(=O)c1cccc(C(=O)OCC(=O)c2cc3ccccc3o2)c1	CCR6 antagonist 73, CXCR6 block 43, APJ antag 81 | APJ antag confirm 69
O=C(C[N+]1(CC#Cc2ccccc2)CCCCC1)c1ccc(Cl)cc1	APJ antag 57.3 | APJ antag confirm inactive
COc1cc(NS(=O)(=O)c2ccc(N/C=C(\C#N)c3nc4cc(Cl)ccc4o3)cc2)nc(OC)n1	APJ antag 41 | APJ antag confirm inactive
CN(C)Cc1cn(CC[C@@H]2CC[C@@H](NC(=O)Nc3ccccc3F)[C@@H](CO)O2)nn1	none (no result: CCR6 antagonist, CXCR6 block, APJ antag, APJ agonist)
COc1cc(C(=O)C(=O)N2CCN(c3ccccc3)CC2)cc2ccccc12	none (no result: CCR6 antagonist, CXCR6 block, APJ antag, APJ agonist)
O=S1(=O)N[C@@H](Cc2ccccc2)COc2cc(N3CCN(Cc4ccccc4F)CC3)ccc21	none (no result: CCR6 antagonist, APJ antag, APJ agonist)
Cc1cccc(COc2ccc(/C=N/NC(=O)c3nnn(-c4nonc4N)c3C)cc2)c1	none
Cc1[nH]n(C(N)=S)c(=O)c1N=Nc1ccc([N+](=O)[O-])cc1Cl	CCR6 antagonist 60, CXCR6 block 42, APJ antag 51 | APJ antag confirm 80
CCOC(=O)c1c(C)[nH]c(C)c1C(=O)Cn1nnc(-c2ccccc2C)n1	APJ antag 46 | APJ antag confirm inactive
O=C(NC(=S)Nc1ccc(N2CCOCC2)cc1)c1ccc(Cl)cc1	none
Cc1ccc(S(=O)(=O)NC(=O)N2CCCC2)cc1	none (no result: APJ antag, APJ agonist)
O=C(COC(=O)c1cnccn1)c1ccc(Cl)c([N+](=O)[O-])c1	CCR6 antagonist 87.0, CXCR6 block 54.2, APJ antag 90.6 | APJ antag confirm 140.3
CCCN(CCC)C(=S)NC(=O)c1ccc(-c2ccccc2)cc1	APJ antag 45 | APJ antag confirm inactive
COc1ccc(NC(=O)CSc2nnc(-c3ccccn3)n2-c2ccccc2)cc1OC	APJ antag 40.7 | APJ antag confirm inactive
CC(Nc1cccc2ccccc12)C(=O)N/N=C/c1ccc([N+](=O)[O-])cc1 (configuration not stated)	none
Cc1cc(C)c(C)c(/C=C(/C#N)C(N)=S)c1C	APJ antag 42 | APJ antag confirm inactive
Cc1ccc(NCC(=O)c2ccc([N+](=O)[O-])cc2)cc1	none
NC(=O)NNc1ncc(C(F)(F)F)cc1Cl	none
C=C1C(=O)O[C@@H]2C[C@@H](C)[C@@H]3C=CC(=O)[C@@]3(C)[C@@H](OC(C)=O)[C@H]12	APJ antag 46 (no result: CXCR6 block, EBI2 block) | APJ antag confirm 77
COC(=O)[C@]12CCCCC=C1N(Cc1ccc3c(c1)OCO3)C(=O)[C@H](CC(=O)N1CCN(C(=O)c3ccco3)CC1)C2	none (no result: CCR6 antagonist, CXCR6 block, APJ antag, APJ agonist)
